Several values for one entry are separate records, joined by “and”; a condition that tells them apart may be missing. Identical values can stand only once. Like-named read-outs stand apart in the source and are kept apart here.
What was measured:
[1] = test system: α-tubulin acetylation in PC-3 cells; experiment: Western blot of acetylated α-tubulin in PC-3 cells; assay type: cell-based, human; settings: 18 h
Method in brief: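 PC-3 cells seeded overnight in complete medium, then treated 18 h with test compound (10 doses, threefold dilution). Washed with PBS and lysed in 1× SDS sample buffer. Lysates resolved on 12% Bis-Tris SDS-PAGE and transferred to nitrocellulose. Blocked 1 h in 3% nonfat milk, probed overnight with anti-acetyl-tubulin and a fluorescent secondary, scanned, then reprobed for total α-tubulin. One of three experiments shown.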

HDAC4 = HDAC4 (Homo sapiens, UniProt P56524); experiment: HDAC biochemical assay
Chain of HDAC4 (P56524 whole entry): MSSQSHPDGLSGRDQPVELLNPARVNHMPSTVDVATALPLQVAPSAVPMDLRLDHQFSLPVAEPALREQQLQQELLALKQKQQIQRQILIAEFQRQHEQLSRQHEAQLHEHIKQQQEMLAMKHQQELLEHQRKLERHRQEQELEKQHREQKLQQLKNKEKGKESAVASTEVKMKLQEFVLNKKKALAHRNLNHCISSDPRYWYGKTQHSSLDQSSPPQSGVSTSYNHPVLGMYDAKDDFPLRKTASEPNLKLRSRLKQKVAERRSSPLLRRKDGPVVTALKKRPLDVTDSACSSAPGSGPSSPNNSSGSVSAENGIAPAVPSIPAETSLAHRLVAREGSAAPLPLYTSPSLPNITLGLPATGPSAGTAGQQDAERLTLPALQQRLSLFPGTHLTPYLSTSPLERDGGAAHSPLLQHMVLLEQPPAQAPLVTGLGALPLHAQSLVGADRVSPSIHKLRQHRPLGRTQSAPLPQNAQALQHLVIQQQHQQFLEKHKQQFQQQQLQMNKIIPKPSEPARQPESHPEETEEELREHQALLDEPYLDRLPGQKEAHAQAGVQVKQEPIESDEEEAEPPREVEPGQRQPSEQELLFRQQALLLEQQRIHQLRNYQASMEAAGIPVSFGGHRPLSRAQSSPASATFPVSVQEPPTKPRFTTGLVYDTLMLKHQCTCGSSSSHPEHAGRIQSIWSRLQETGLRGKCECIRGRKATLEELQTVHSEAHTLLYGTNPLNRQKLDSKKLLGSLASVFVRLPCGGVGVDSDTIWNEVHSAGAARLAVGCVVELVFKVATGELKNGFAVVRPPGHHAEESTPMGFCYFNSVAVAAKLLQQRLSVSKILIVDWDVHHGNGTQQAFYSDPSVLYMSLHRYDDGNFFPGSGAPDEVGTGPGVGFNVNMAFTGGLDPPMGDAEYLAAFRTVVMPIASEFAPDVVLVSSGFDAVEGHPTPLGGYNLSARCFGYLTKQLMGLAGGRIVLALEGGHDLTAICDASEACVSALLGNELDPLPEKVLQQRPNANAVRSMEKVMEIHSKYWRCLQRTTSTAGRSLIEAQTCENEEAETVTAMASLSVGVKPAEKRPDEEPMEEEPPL

[2] = test system: histone H3 acetylation in PC-3 cells; experiment: Western blot of histone H3 acetylation in PC-3 cells; assay type: cell-based, human; settings: data not shown
HDAC5 = HDAC5 (Homo sapiens, UniProt Q9UQL6); experiment: HDAC biochemical assay
Chain of HDAC5 (Q9UQL6 whole entry): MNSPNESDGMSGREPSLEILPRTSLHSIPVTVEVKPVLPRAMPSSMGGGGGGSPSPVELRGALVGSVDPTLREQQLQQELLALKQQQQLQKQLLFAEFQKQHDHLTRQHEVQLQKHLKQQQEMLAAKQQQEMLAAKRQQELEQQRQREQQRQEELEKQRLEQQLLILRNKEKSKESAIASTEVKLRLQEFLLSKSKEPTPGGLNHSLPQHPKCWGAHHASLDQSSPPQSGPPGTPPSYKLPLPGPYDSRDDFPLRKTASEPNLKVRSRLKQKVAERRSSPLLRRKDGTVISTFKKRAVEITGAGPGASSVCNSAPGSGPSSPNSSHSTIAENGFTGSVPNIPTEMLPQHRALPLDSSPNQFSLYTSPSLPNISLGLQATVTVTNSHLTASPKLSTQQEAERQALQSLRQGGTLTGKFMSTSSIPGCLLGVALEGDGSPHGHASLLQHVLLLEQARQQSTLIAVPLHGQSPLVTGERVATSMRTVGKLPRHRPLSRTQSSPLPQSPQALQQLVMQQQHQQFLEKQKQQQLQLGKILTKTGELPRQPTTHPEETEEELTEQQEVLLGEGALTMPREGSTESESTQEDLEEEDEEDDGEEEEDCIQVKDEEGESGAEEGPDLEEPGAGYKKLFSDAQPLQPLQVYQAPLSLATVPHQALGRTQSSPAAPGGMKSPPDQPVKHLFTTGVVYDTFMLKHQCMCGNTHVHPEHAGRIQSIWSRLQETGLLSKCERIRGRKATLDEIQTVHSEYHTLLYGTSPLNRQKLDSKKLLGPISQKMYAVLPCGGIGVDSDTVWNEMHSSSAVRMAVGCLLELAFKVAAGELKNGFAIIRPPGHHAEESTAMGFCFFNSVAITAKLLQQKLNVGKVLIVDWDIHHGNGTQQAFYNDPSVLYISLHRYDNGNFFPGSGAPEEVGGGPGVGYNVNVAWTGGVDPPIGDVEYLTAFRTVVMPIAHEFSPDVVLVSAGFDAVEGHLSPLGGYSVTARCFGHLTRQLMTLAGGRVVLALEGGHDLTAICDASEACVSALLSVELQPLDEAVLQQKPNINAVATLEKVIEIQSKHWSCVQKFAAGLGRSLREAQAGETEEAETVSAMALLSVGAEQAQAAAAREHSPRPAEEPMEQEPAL

HDAC10 = target: T1, HDAC10 (Homo sapiens, UniProt Q969S8); experiment: HDAC biochemical assay
T1 sequence (Q969S8 1-669): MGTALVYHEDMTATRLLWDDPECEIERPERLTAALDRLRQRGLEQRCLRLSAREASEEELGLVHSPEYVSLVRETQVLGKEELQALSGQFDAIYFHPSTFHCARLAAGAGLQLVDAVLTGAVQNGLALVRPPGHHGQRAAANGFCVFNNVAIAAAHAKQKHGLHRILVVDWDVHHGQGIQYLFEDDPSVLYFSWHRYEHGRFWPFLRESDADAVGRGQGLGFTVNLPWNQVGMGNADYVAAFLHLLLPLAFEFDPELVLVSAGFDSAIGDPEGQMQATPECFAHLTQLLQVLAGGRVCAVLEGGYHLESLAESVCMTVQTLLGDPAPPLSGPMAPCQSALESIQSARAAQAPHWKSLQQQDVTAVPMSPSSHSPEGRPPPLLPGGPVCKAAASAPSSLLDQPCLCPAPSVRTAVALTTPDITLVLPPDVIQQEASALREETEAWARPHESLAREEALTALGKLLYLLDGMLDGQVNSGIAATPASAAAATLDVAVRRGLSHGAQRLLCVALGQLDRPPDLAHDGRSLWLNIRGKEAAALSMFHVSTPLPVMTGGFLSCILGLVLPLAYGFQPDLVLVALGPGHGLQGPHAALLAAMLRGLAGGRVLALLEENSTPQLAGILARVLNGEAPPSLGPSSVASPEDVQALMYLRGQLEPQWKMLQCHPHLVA

HDAC6 = target: T2, HDAC6 (Homo sapiens, UniProt Q9UBN7); experiment: HDAC biochemical assay; settings: AMC-labeled peptide substrate
T2 sequence (Q9UBN7 1-1215): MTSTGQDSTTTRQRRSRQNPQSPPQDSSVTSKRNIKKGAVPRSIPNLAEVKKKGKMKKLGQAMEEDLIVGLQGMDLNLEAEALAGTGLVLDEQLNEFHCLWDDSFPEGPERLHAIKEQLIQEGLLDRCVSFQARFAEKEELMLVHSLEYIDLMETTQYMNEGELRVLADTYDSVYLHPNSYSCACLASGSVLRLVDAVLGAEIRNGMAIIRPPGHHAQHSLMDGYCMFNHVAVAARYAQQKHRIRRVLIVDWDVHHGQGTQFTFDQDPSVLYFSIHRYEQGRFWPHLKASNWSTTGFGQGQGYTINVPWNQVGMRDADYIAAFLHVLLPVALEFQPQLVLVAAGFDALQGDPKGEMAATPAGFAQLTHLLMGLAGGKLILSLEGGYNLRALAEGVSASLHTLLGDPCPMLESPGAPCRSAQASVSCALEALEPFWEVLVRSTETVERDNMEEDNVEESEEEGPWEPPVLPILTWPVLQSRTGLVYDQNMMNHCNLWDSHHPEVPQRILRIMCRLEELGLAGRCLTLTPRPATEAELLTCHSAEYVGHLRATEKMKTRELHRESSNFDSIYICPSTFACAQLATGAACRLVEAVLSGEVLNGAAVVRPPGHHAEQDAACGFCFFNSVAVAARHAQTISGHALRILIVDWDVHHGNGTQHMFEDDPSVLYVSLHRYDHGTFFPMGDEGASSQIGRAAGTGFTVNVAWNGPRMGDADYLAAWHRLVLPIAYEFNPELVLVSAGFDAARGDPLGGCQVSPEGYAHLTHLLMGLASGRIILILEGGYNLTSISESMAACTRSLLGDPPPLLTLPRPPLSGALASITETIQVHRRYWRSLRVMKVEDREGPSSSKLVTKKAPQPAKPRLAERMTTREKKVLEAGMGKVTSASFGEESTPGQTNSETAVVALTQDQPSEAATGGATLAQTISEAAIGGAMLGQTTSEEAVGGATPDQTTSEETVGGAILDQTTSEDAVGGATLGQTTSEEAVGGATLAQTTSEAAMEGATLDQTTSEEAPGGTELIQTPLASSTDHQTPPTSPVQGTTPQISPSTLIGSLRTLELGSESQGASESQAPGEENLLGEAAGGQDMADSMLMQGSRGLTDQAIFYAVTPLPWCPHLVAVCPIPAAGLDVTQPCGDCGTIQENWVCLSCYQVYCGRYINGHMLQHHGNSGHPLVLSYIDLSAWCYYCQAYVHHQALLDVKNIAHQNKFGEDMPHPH

HDAC11 = target: T3, HDAC11 (Homo sapiens, UniProt Q96DB2); experiment: HDAC biochemical assay
T3 sequence (Q96DB2 1-347): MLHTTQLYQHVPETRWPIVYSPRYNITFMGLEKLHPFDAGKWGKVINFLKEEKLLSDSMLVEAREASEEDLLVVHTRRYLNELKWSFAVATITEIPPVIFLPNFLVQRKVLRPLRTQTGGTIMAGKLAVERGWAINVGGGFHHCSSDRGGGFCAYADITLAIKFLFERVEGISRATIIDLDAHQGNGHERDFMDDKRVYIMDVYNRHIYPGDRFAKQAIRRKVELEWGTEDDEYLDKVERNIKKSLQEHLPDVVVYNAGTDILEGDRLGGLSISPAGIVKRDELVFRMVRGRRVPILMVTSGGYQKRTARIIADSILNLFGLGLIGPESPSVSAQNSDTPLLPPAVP

HDAC7 = target: T4, HDAC7 (Homo sapiens, UniProt Q8WUI4); experiment: HDAC biochemical assay
T4 sequence (Q8WUI4 1-952): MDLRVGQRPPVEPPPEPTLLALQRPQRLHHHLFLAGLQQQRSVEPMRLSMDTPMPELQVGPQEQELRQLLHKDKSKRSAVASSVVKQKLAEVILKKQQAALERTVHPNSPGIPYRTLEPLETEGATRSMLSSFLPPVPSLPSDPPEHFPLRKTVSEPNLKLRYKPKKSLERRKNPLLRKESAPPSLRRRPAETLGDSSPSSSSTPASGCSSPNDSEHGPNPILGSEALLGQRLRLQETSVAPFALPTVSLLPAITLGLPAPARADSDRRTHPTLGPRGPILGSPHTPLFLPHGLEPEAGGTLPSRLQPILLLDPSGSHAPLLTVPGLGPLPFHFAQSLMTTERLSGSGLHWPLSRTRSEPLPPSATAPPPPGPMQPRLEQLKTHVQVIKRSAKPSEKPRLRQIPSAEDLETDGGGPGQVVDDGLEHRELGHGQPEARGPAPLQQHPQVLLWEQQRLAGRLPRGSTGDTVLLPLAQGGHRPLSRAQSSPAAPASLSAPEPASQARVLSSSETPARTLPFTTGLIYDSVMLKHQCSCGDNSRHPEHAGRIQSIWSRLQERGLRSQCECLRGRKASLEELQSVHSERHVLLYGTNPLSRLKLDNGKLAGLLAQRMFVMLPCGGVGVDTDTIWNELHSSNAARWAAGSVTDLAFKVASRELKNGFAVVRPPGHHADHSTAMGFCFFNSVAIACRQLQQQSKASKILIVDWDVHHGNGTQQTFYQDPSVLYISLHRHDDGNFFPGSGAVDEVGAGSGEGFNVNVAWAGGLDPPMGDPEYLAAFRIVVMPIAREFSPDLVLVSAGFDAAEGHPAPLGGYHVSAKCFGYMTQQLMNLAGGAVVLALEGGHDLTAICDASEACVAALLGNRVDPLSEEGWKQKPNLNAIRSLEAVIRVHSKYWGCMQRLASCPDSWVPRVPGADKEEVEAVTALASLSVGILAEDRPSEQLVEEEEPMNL

several HDAC subtypes = experiment: Primary screening at 10 µM in HDAC enzymatic assay; assay type: biochemical; settings: 10 µM of compound
Method in brief: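 Recombinant HDACs run with fluorogenic AMC peptides: RHKKAc-AMC for HDAC1, 2, 3, 6, 10 and 11; RHKAcKAc-AMC for HDAC8; acetyl-Lys(trifluoroacetyl)-AMC for HDAC4, 5, 7 and 9. Substrate then added; developer digests deacetylated product; AMC fluorescence read.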

HDAC8 = target: T5, HDAC8 (Homo sapiens, UniProt Q9BY41); experiment: HDAC biochemical assay; settings: RHKAcKAc-AMC substrate
T5 sequence (Q9BY41 1-377): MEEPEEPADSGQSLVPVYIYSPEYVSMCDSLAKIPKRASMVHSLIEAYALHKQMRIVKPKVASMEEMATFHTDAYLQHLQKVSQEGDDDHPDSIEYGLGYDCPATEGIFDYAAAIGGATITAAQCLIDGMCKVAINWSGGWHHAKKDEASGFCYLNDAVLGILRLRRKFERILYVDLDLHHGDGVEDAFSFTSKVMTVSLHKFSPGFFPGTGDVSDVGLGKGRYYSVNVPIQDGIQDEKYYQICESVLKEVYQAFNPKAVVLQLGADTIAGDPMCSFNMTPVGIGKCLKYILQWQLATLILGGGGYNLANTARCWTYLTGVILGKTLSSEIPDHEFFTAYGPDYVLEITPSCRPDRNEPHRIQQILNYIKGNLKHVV

HDAC1 = HDAC1 (Homo sapiens, UniProt Q13547); experiment: HDAC biochemical assay
Chain of HDAC1 (Q13547 whole entry): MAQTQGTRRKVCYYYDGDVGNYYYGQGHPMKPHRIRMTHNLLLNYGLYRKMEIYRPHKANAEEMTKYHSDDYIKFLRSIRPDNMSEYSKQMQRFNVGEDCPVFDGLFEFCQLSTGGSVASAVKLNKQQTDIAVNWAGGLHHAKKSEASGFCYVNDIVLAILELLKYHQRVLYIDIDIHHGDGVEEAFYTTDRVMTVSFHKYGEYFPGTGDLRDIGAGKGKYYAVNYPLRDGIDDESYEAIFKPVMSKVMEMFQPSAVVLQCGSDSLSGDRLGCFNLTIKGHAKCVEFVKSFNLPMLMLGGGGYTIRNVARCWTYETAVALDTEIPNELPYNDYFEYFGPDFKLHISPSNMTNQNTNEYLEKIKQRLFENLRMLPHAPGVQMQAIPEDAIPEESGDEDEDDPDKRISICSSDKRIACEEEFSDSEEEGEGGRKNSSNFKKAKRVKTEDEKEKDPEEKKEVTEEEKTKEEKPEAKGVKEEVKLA

HDAC9 = HDAC9 (Homo sapiens, UniProt Q9UKV0); experiment: HDAC biochemical assay
Chain of HDAC9 (Q9UKV0 whole entry): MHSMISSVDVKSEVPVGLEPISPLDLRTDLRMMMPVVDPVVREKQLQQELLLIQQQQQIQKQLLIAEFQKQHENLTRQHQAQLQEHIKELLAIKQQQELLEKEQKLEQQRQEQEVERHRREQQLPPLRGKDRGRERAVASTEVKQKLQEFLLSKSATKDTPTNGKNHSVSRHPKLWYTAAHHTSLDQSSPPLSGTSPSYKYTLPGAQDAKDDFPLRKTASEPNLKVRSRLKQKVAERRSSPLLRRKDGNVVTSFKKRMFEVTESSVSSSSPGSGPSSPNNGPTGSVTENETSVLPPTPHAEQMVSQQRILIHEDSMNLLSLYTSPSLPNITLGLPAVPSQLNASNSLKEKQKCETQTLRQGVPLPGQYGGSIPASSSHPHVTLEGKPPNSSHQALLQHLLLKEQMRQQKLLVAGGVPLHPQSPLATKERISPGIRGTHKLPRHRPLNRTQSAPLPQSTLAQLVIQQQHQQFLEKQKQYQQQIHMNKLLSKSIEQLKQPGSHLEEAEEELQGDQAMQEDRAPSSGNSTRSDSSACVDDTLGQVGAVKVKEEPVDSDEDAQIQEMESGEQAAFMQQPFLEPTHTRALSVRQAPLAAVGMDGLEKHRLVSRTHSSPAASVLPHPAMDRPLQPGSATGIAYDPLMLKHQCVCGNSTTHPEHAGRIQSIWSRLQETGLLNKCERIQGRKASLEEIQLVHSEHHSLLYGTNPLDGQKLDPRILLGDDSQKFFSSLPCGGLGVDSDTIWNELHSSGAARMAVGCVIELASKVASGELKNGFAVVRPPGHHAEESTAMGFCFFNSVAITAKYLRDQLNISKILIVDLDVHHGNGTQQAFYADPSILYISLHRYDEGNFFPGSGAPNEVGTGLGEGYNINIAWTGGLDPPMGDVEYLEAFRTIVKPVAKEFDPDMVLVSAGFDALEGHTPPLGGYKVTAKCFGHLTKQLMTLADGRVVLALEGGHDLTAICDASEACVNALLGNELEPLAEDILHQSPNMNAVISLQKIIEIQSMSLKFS

HDAC2 = HDAC2 (Homo sapiens, UniProt Q92769); experiment: HDAC biochemical assay
Chain of HDAC2 (Q92769 whole entry): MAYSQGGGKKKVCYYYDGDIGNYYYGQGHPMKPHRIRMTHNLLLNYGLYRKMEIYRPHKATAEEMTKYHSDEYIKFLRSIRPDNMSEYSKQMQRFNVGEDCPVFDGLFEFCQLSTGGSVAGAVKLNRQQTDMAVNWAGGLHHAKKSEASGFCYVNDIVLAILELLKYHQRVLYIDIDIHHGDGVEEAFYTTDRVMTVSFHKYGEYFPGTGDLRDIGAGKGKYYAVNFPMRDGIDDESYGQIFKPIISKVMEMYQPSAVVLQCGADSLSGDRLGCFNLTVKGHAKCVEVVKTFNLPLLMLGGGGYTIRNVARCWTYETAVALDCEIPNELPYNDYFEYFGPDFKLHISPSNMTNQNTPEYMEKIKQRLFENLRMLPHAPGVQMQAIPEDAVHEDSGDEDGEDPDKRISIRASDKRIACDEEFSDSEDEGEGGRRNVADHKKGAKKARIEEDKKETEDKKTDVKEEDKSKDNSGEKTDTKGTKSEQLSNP

HDAC3 = HDAC3 (Homo sapiens, UniProt O15379); experiment: HDAC biochemical assay
Chain of HDAC3 (O15379 whole entry): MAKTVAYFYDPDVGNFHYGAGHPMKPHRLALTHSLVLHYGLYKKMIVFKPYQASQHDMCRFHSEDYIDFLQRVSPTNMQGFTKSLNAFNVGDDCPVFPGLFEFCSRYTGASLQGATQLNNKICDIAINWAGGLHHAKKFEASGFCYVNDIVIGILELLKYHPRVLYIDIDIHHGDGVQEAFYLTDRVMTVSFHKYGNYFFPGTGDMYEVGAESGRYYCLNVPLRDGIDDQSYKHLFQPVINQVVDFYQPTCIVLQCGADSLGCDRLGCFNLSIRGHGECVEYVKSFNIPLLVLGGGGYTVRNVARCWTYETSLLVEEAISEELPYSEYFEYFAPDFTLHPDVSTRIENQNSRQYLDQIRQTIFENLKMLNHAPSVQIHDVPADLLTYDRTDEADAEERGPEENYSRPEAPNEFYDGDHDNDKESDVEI
Chain of HDAC3 (Q9Y618 395-489 partner limits assumed): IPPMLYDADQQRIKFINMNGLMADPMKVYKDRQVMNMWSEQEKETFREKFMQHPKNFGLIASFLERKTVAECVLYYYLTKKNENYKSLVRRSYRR

11 HDACs = experiment: HDAC biochemical assay, panel statements; settings: up to 10 µM dose

| IC50 (HDAC5) [µM] | IC50 (HDAC1; HDAC1 IC50, biochemical HDAC assay, AMC-labeled peptide substrate) [µM] | IC50 (HDAC9) [µM] | Structure (SMILES) | acetylated α-tubulin level [1] | IC50 (HDAC4) [µM] | effect on acetylation/deacetylation of histone H3 [2] | IC50 (HDAC5; HDAC5 IC50, biochemical HDAC assay, acetyl-Lys(trifluoroacetyl)-AMC substrate) [µM] | IC50 (HDAC10) [µM] | IC50 (HDAC6) [µM] | IC50 (HDAC11) [µM] | IC50 (HDAC7) [µM] | inhibition in primary screening (several HDAC subtypes) [%] | IC50 (HDAC8) | IC50 (HDAC1) [µM] | IC50 (HDAC9; HDAC9 IC50, biochemical HDAC assay, acetyl-Lys(trifluoroacetyl)-AMC substrate) [µM] | IC50 (HDAC2) [µM] | IC50 (HDAC3) [µM] | inhibition of the other HDAC subtypes (other than HDAC5, HDAC6, HDAC8, HDAC9) (11 HDACs) |
| --- | --- | --- | --- | --- | --- | --- | --- | --- | --- | --- | --- | --- | --- | --- | --- | --- | --- | --- |
| – | – | – | O=C(CCCCCCNC(=O)c1cnc(N(c2ccccc2)c2ccccc2)nc1)NO [ACY-1215] | significantly increased | – | – | – | – | – | – | – | – | – | – | – | – | – | – |
| – | – | – | O=c1c2ccccc2[se]n1-c1ccccc1 [Ebselen, 2-phenyl-1,2-benzisoselenazol-3(2H)-one] | not observed | > 10 | not observed | 3.49 | > 10 | 6.99 | > 10 | > 10 | > 50 | 1.2 µM and 1.21 µM | > 10 | 3.75 | > 10 | > 10 | no significant inhibition |
| 1.57 | 3.62 | 3.77 | Cc1ccccc1-n1sc2cc(F)ccc2c1=O [Thr101, 6-Fluoro-2-o-tolylbenzo[d] isothiazol-3(2H)-one] | – | 6.07 | – | – | > 10 | 4.14 | > 10 | 3.43 | – | – | – | – | > 10 | 4.24 | – |

Reference: publication PMC5422321 (Drug Design, Development and Therapy, 2017)
